This is an account of results in paper PMC7111758 (Tetrahedron, 2019).

Structures are written as SMILES. A value given as a limit tells only on which side of the number the result lay.

One series concerns vaccinia virus (VACV). The experiment in a line: microbe, parasite or virus in culture. In kind it is cell-based. To be noted: for EC50: Orthopoxvirus vaccinia, HEL, read-out: Antiviral activity - EC50 VACV.
The nature of series [1]: Cytostatic activity, inhibition of HEL cell growth. The following applies: human, HEL cells. In kind it is cell-based. A digest of the protocol:
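HEL cells seeded at 5 × 10^3 cells/well, allowed to proliferate 24 h, then given medium with different concentrations of test compound. After three days at 37 °C, cell number counted with a Coulter counter. CC50 is the concentration reducing proliferation by 50% relative to untreated control cell counts.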

Series [2] concerns herpes simplex virus type 2 (HSV-2) strain G. The experiment in a line: Antiviral assay, virus-induced cytopathic effect in HEL cells, HSV-2 G. In kind it is cell-based. To be noted: Human alphaherpesvirus 2, HEL, read-out: Antiviral activity - EC50 HSV-2 G (TK+).
In another series the test system is HEL cells. In words: Cytotoxicity, microscopically detectable alteration of cell morphology. The following applies: for Cytotoxicity MCC (minimum cytotoxic concentration): microscopically detectable alteration of cell morphology. The class given is cell-based, human.
The next series relates to adenovirus-2. In words: Antiviral assay, virus-induced cytopathic effect, adenovirus-2. In kind it is cell-based. To be noted: for EC50: Human mastadenovirus C, read-out: Antiviral activity - EC50 Adeno-2.
For series [3], the system named is human cytomegalovirus (HCMV) strain Davis. In words: Antiviral assay, virus-induced cytopathic effect in HEL cells, HCMV Davis. The following applies: Human betaherpesvirus 5, HEL, read-out: Antiviral activity - EC50 HCMV Davis. The class given is cell-based.
For series [4], the system named is varicella-zoster virus (VZV) strain Oka (TK+). The experiment in a line: microbe, parasite or virus in culture. In kind it is cell-based. The following applies: Human alphaherpesvirus 3, HEL, read-out: Antiviral activity - EC50 VZV Oka (TK+).
Series [5] has as its system human cytomegalovirus (HCMV) strain AD-169. The experiment in a line: Antiviral assay, virus-induced cytopathic effect in HEL cells, HCMV AD-169. In kind it is cell-based. To be noted: HCMV replication; compared with reference drug ganciclovir.

For the compound `Nc1nc2c(ncn2COCCO)c(=O)[nH]1` [ACV, acyclovir, reference compound], the values for the EC50 (with vaccinia virus (VACV); in series [2]) were over 250 µM and 0.21 ± 0.12 µM, respectively. Moreover, in series [1], the CC50 at 3 days is over 440 µM. In the series with HEL cells, the “Cytotoxicity MCC (minimum cytotoxic concentration)” value (“Cytotoxicity MCC” for short) is over 440 µM.

With `Nc1ncn(CC(O)C(F)(F)F)c(=O)n1` (centres unmarked) [compound 22, 4-Amino-1-(3,3,3-trifluoro-2-hydroxypropyl)-1,3,5-triazin-2(1H)-one], the 50% effective concentration (EC50) with adenovirus-2 is 268 ± 178 µM; in series [3], 200 ± 17.8 µM; with vaccinia virus (VACV) it was over 446 µM; in series [2], 230 ± 29 µM; in series [4] it was 40.6 ± 11.7 µM. For the same compound, the CC50 at 3 days in series [1] was over 446 µM. Besides, the “Cytotoxicity MCC” value in the series with HEL cells was over 446 µM.

Regarding `Nc1nc(O)c2ncn(COC(CO)CO)c2n1` [GCV, ganciclovir, reference compound], the EC50 in series [3] was 3 ± 2.7 µM; in the series with vaccinia virus (VACV), over 100 µM; in series [2], 0.03 µM. This compound displayed a CC50 at 3 days in series [1] of over 350 µM. In addition, the “Cytotoxicity MCC” value in the series with HEL cells was over 350 µM.

For the compound `CCOC(=O)C(C)NP(=O)(COC(CF)CN1CN2C=C(c3ccccc3)NC2=NC1=O)NC(C)C(=O)OCC` (centres unmarked) [19a, Diethyl 2,2'-(((((1-fluoro-3-(2-oxo-7-phenyl-2,8-dihydroimidazo[1,2-a][1,3,5]triazin-3(4H)-yl)propan-2-yl)oxy)methyl)phosphoryl)bis(azanediyl))-dipropionate], the EC50 (in the series on adenovirus-2; in series [3]; in the series on vaccinia virus (VACV); in series [2]; in series [4]) was over 100 µM throughout. The “Cytotoxicity MCC” value in the series with HEL cells was over 100 µM.

In the case of `CCOC(=O)C(C)NP(=O)(COC(CF)CN1CN2C=C(c3ccc(OC)cc3)NC2=NC1=O)NC(C)C(=O)OCC` (centres unmarked) [19c, Diethyl 2,2'-(((((1-fluoro-3-(7-(4-methoxyphenyl)-2-oxo-2,8-dihydroimidazo[1,2-a][1,3,5]triazin-3(4H)-yl)propan-2-yl)oxy)methyl)phosphoryl)bis(azanediyl))-dipropionate], the EC50 (in the series with adenovirus-2; in series [3]; in the series with vaccinia virus (VACV); in series [2]; in series [4]) was over 100 µM throughout. The “Cytotoxicity MCC” value with HEL cells was over 100 µM.

As to `Nc1ccn(C[C@@H](CO)OCP(=O)(O)O)c(=O)n1` [CDV, cidofovir, reference compound], the half-maximal effective concentration (EC50) in the series on adenovirus-2 was 8.3 ± 2.1 µM; in series [3], 0.73 ± 0.31 µM; in the series on vaccinia virus (VACV), 26 ± 12 µM; in series [2] it was 1.3 ± 0.4 µM. Moreover, the cytotoxic concentration (CC50) at 3 days in series [1] was over 300 µM. Also, in the series on HEL cells, the “Cytotoxicity MCC” value was over 300 µM.

In the case of `Nc1ncn(C[C@@H](CF)OCP(=O)(O)O)c(=O)n1` [compound 9, (S)-{[1-(4-Amino-2-oxo-1,3,5-triazin-1(2H)-yl)-3-fluoropropan-2-yl]oxymethyl}phosphonic acid], the EC50 (in the series with adenovirus-2; in series [3]; in the series on vaccinia virus (VACV); in series [2]; in series [4]) was over 100 µM in each case. In addition, the “Cytotoxicity MCC” value in the series with HEL cells is over 100 µM.

Turning to `NC1=NC(=O)N(C[C@@H](CF)OCP(=O)(O)O)CN1` [compound 13, (S)-1-[3-Fluoro-2-(phosphonomethoxy)propyl]-5,6-dihydro-5-azacytosine], the half-maximal effective concentration (EC50) (in the series with adenovirus-2; in series [3]; with vaccinia virus (VACV); in series [2]; in series [4]) was over 100 µM in each case. In addition, the “Cytotoxicity MCC” value in the series on HEL cells was over 100 µM.

For `O=c1[nH]c(=O)n([C@H]2C[C@H](O)[C@@H](CO)O2)cc1/C=C/Br` [BVDU, brivudine, reference compound], the EC50 with vaccinia virus (VACV) came out at 11.3 ± 6.4 µM; in series [2], 123 ± 26 µM; in series [4], 0.023 ± 0.021 µM. This compound also registered a CC50 at 3 days in series [1] of over 300 µM. Moreover, the “Cytotoxicity MCC” value in the series with HEL cells was over 300 µM.

Consider `CC(C)OP(=O)(CO[C@H](CF)Cn1cnc(N)nc1=O)OC(C)C` [8a, Diisopropyl (S)-{[(1-(4-amino-2-oxo-1,3,5-triazin-1(2H)-yl)-3-fluoropropan-2-yl)oxy]methyl}phosphonate], for which the “EC50 against HCMV relative to ganciclovir” value in series [5] was “about three times higher”. Also, the half-maximal effective concentration (EC50) was over 100 µM in the series with adenovirus-2; 7.9 ± 5.5 µM in series [3]; over 100 µM in the series on vaccinia virus (VACV); 17.5 ± 10.6 µM in series [2]; 11.7 ± 4 µM in series [4]. Moreover, in the series with adenovirus-2 (in words), the activity against adenoviruses result is “inactive”. The “activity against vaccinia virus (poxvirus)” value in the series on vaccinia virus (VACV) was “inactive”. In series [1], this compound registered a half-maximal cytotoxic concentration (CC50) at 3 days of over 100 µM. In addition, the “Cytotoxicity MCC” value with HEL cells is over 100 µM. Besides, in the series with HEL cells (no cytotoxicity up to the highest concentration tested), the “cytotoxicity for HEL cells” value is over 100 µM.

In the case of `CCOC(=O)C(C)NP(=O)(COC(CF)CN1CN2C=C(c3ccc([N+](=O)[O-])cc3)NC2=NC1=O)NC(C)C(=O)OCC` (centres unmarked) [19b, Diethyl 2,2'-(((((1-fluoro-3-(7-(4-nitrophenyl)-2-oxo-2,8-dihydroimidazo[1,2-a][1,3,5]triazin-3(4H)-yl)propan-2-yl)oxy)methyl)phosphoryl)bis(azanediyl))-dipropionate], the EC50 (in the series on adenovirus-2; in series [3]; with vaccinia virus (VACV); in series [2]; in series [4]) was over 100 µM in each case. Further, the “Cytotoxicity MCC” value in the series on HEL cells was over 100 µM.

`CC(=O)O.NC1=NC(=O)N(CC(O)C(F)(F)F)CN1` (centres unmarked) [compound 23, 6-Amino-4-oxo-3-(3,3,3-trifluoro-2-hydroxypropyl)-1,2,3,4-tetrahydro-1,3,5-triazin-1-ium acetate]: the EC50 (with adenovirus-2; in series [3]; in the series on vaccinia virus (VACV); in series [2]; in series [4]) was over 100 µM each time. Besides, the “Cytotoxicity MCC” value in the series with HEL cells was over 100 µM.

For the compound `Nc1ncn(CC(OCP(=O)(O)O)C(F)(F)F)c(=O)n1` (centres unmarked) [compound 25, {[(3-(4-Amino-2-oxo-1,3,5-triazin-1(2H)-yl)-1,1,1-trifluoropropan-2-yl)oxy]methyl}phosphonic acid], the EC50 (in the series on adenovirus-2; in series [3]; with vaccinia virus (VACV); in series [2]; in series [4]) was over 100 µM throughout. In addition, the “Cytotoxicity MCC” value in the series on HEL cells is over 100 µM.
